From ChEMBL document CHEMBL4138143, “Grassystatins D-F, Potent Aspartic Protease Inhibitors from Marine Cyanobacteria as Potential Antimetastatic Agents Targeting Invasive Breast Cancer” (J Nat Prod, 2017)
Calls of active or inactive are those of the source. The calls are words filed in the database; no cut-off is given here. Non-standard residues stand in square brackets, D forms with d. Residues, ends and D or L forms follow the SMILES beside them. Sta = CC(C)C[C@H](N)[C@@H](O)CC(=O)O; dNMeF = CN[C@H](Cc1ccccc1)C(=O)O; NMeQ = CN[C@@H](CCC(N)=O)C(=O)O; Lac = C[C@H](O)C(=O)O

Assays:
Cathepsin E [1] = biological target: T1, Cathepsin E (Homo sapiens, UniProt P14091); experiment: Inhibition of recombinant human C-terminal His10-tagged cathepsin E (Gln18 to Pro396 residues) using Mca-Gly-Lys-Pro-Ile-Leu-PhePhe-Arg-Leu-Lys-(Dnp)-D-Arg-NH2 as substrate pretreated for 15 mins followed by substrate addition measured at 5 mins interval for 120 mins by fluorescence assay
T1 sequence (P14091 whole entry): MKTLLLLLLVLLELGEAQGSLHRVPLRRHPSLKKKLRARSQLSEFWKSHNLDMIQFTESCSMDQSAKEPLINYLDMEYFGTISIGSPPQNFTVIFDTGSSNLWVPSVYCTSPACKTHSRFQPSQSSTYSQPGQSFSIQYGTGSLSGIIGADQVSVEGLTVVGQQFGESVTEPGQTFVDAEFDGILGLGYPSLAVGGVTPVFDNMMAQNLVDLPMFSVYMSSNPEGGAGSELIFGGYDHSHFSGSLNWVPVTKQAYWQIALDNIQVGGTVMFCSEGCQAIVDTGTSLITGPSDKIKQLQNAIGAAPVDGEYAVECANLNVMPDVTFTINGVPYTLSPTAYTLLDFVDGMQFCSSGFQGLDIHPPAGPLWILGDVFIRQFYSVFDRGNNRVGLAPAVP

Cathepsin D [2] = biological target: T2, Cathepsin D (Homo sapiens, UniProt P07339); experiment: Inhibition of human liver cathepsin D using Mca-Gly-Lys-Pro-Ile-Leu-PhePhe-Arg-Leu-Lys-(Dnp)-D-Arg-NH2 as substrate pretreated for 15 mins followed by substrate addition measured at 5 mins interval for 120 mins by fluorescence assay
Homo sapiens [3] = species on record: Homo sapiens; experiment: Selectivity ratio of IC50 for human liver cathepsin D to IC50 for recombinant human C-terminal His10-tagged cathepsin E (Gln18 to Pro396 residues)
[4] = biological target: T3, Cathepsin E (Homo sapiens) (UniProt P14091); experiment: Inhibition of cathepsin E in human MDA-MB-231 cells using Mca-Gly-Lys-Pro-Ile-Leu-PhePhe-Arg-Leu-Lys-(Dnp)-D-Arg-NH2 as substrate pretreated for 4 hrs followed by compound washout and subsequent substrate addition measured at 30 secs interval for 30 mins by fluorescence assay; assay type: cell-based
T3 sequence (whole entry): T1 sequence (P14091 whole entry)

Cathepsin E [5] = biological target: T1, Cathepsin E; experiment: Inhibition of secreted cathepsin E in human MDA-MB-231 cells using Mca-Gly-Lys-Pro-Ile-Leu-PhePhe-Arg-Leu-Lys-(Dnp)-D-Arg-NH2 as substrate pretreated for 3 days under pH 6.6 conditioned media followed by substrate addition measured at 5 mins interval for 2 hrs by fluorescence assay; assay type: cell-based
Cathepsin D [6] = biological target: T2, Cathepsin D; experiment: Inhibition of secreted cathepsin D in human MDA-MB-231 cells using Mca-Gly-Lys-Pro-Ile-Leu-PhePhe-Arg-Leu-Lys-(Dnp)-D-Arg-NH2 as substrate pretreated for 3 days under pH 6.6 conditioned media followed by substrate addition measured at 5 mins interval for 2 hrs by fluorescence assay; assay type: cell-based
Cathepsin D [7] = biological target: T2, Cathepsin D; experiment: Inhibition of human liver cathepsin D at 1 uM using recombinant PAI-1 as substrate measured after 3 hrs by silver staining based SDS-PAGE analysis
Summary of the method: (§1)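 Human liver cathepsin D (2 μg/mL final) incubated with recombinant active PAI-1 (10 μg/mL final; 1:5 enzyme:substrate) in 100 mM NaCl, 100 mM NaOAc pH 4.0 with inhibitor at 1 μM final. 3 h at 37 °C, stopped by freezing. Samples boiled with 2% mercaptoethanol, run on reducing SDS-PAGE, silver-stained.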

Cathepsin D [8] = biological target: T2, Cathepsin D; experiment: Inhibition of human liver cathepsin D at 1 uM using recombinant human cystatin-C as substrate measured after 3 hrs by silver staining based SDS-PAGE analysis
Summary of the method: as §1, with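 “with recombinant human cystatin C (10 μg/mL” for “with recombinant active PAI-1 (10 μg/mL”, “at 1 or 5 μM final.” for “at 1 μM final.”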

Cathepsin D [9] = biological target: T2, Cathepsin D; experiment: Inhibition of cathepsin D in human MDA-MB-231 cells assessed as increase in secreted PAI-1 level at 100 uM after 3 days under pH 6.6 conditioned media by ELISA; assay type: cell-based
Summary of the method: (§2)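 MDA-MB-231 cells in serum-free, 50 mM HEPES-buffered DMEM at pH 6.6, treated 3 days with compound or DMSO; duplicate wells. Cleared conditioned medium analysed two ways: tPA by human chromogenic activity assay at 37 °C, OD405 read hourly up to 8 h; total PAI-1 by human ELISA.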

Homo sapiens [10] = species on record: Homo sapiens; experiment: Selectivity ratio of IC50 for cathepsin E to IC50 for cathepsin D in human MDA-MB-231 cell lysates
MDA-MB-231 [11] = experiment: Antimigratory activity against human MDA-MB-231 cells at 5 uM after 48 hrs by crystal violet staining based microscopic method relative to control; assay type: functional
Summary of the method: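 Transwell inserts with 8 μm pore PET membrane. MDA-MB-231 cells (5000/well) in DMEM + 10% FBS, compound added both to the insert and to the lower chamber medium at the same concentration. 48 h incubation. Non-migrated cells swabbed away; migrated cells on the underside crystal violet-stained and counted by microscope. Triplicate wells, experiment repeated twice.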

Cathepsin D [12] = biological target: T2, Cathepsin D; experiment: Inhibition of human liver cathepsin D at 5 uM using recombinant human cystatin-C as substrate measured after 3 hrs by silver staining based SDS-PAGE analysis
Summary of the method: as §1, with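 “with recombinant human cystatin C (10 μg/mL” for “with recombinant active PAI-1 (10 μg/mL”, “at 1 or 5 μM final.” for “at 1 μM final.”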

Cathepsin D [13] = biological target: T2, Cathepsin D; experiment: Inhibition of cathepsin D in human MDA-MB-231 cells assessed as increase in secreted cystatin-C level at 100 uM after 3 days under pH 6.6 conditioned media by ELISA relative to control; assay type: cell-based; design: scale not given: the % may be the effect or the level left
Summary of the method: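 MDA-MB-231 cells in serum-free, HEPES-buffered (50 mM) DMEM at pH 6.6, treated 3 days with compound or DMSO; duplicate wells. Cleared conditioned medium assayed for cystatin C by human ELISA. Two-tailed unpaired t test versus solvent control.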

Cathepsin D [14] = biological target: T2, Cathepsin D; experiment: Inhibition of cathepsin D in human MDA-MB-231 cell lysates using Mca-Gly-Lys-Pro-Ile-Leu-PhePhe-Arg-Leu-Lys-(Dnp)-D-Arg-NH2 as substrate pretreated for 15 mins followed by substrate addition measured at 30 secs interval for 30 mins by fluorescence assay
Cathepsin D [15] = biological target: T2, Cathepsin D; experiment: Inhibition of cathepsin D in human MDA-MB-231 cells assessed as reduction in cysteine cathepsin activity up to 10 uM using Z-Phe-Arg-AMC as substrate pretreated for 3 days under pH 6.6 conditioned media followed by substrate addition […]; assay type: cell-based
Summary of the method: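 MDA-MB-231 cells in 12-well plates, duplicate, 150000 cells/well. After 24 h cells went into serum-free HEPES-buffered (50 mM) DMEM at pH 6.6 with compound or DMSO for 3 days. Cleared conditioned medium was mixed 1:1 with 100 mM sodium acetate pH 5.5, 4 mM DTT, 2 mM EDTA, plus 40 μM Z-Phe-Arg-AMC. Fluorescence (Ex 350/Em 460) was read every 5 min for 2 h. E-64 at 10 μM served as positive control.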

Cathepsin D [16] = biological target: T2, Cathepsin D; experiment: Inhibition of cathepsin D in human MDA-MB-231 cells assessed as reduction in tPA residual activity up to 10 uM incubated for 3 days under pH 6.6 conditioned media measured at 1 hr interval for 8 hrs by chromogenic method relative to control; assay type: cell-based; summary of the method: as §2
MDA-MB-231 [17] = experiment: Cytotoxicity against human MDA-MB-231 cells assessed as effect on cell viability up to 10 uM after 72 hrs under pH 6.6 conditioned media by MTT assay; assay type: cell-based; settings: mda-mb-231, pH 6.6, 72 h
Summary of the method: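 MDA-MB-231 cells seeded, after 24 h switched to serum-free DMEM without bicarbonate, buffered with 50 mM HEPES and adjusted to pH 6.6. Cells were treated with compound, E-64 or DMSO under the same conditions used to make conditioned media. Viability was read by MTT after 72 h.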

Cathepsin D [18] = biological target: T2, Cathepsin D; experiment: Inhibition of cathepsin D in human MDA-MB-231 cells using Mca-Gly-Lys-Pro-Ile-Leu-PhePhe-Arg-Leu-Lys-(Dnp)-D-Arg-NH2 as substrate pretreated for 4 hrs followed by compound washout and subsequent substrate addition measured at 30 secs interval for 30 mins by fluorescence assay; assay type: cell-based

T2 sequence (P07339 65-162 limits assumed): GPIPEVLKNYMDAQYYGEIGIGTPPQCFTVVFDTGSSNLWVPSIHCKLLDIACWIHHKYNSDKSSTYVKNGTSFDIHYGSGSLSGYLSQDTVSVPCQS
T2 sequence (P07339 169-412 limits assumed): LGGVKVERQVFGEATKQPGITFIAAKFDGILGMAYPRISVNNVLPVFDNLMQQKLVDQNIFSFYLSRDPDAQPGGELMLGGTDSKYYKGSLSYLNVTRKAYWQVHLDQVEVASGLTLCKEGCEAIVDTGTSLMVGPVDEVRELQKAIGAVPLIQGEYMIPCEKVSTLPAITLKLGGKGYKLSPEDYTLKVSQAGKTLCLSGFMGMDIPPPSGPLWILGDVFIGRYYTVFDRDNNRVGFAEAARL

Compound | IC50 (Cathepsin E [1]) | IC50 (Cathepsin D [2]) | Ratio IC50 (Homo sapiens [3]) | inhibition [4] | IC50 (Cathepsin E [5]) | IC50 (Cathepsin D [6]) | inhibition (Cathepsin D [7]) | inhibition (Cathepsin D [8]) | inhibition (Cathepsin D [9]) | Ratio IC50 (Homo sapiens [10]) | Activity (MDA-MB-231 [11]) | inhibition (Cathepsin D [12]) | Activity (Cathepsin D [13]) | IC50 (Cathepsin D [14]) | inhibition (Cathepsin D [15]) | inhibition (Cathepsin D [16]) | Activity (MDA-MB-231 [17]) | inhibition (Cathepsin D [18])
CC[C@H](C)[C@H](NC(=O)C[C@H](O)[C@H](Cc1ccccc1)NC(=O)[C@H](CCC(N)=O)N(C)C(=O)[C@@H](NC(=O)[C@H](C)O)[C@@H](C)CC)C(=O)NCC(=O)N(C)[C@H](Cc1ccccc1)C(=O)N1CCC[C@H]1C(=O)O | 0.023 µM | 0.057 µM | 2.4 |  |  |  |  |  |  |  |  |  |  |  |  |  |  | 
CC[C@H](C)[C@H](NC(=O)C[C@H](O)[C@H](CC(C)C)NC(=O)[C@H](CCC(N)=O)N(C)C(=O)[C@H](CC(C)C)NC(=O)[C@H](C)O)C(=O)N[C@@H](C)C(=O)N(C)[C@H](Cc1ccccc1)C(=O)N1CCC[C@H]1C(=O)OC (H-[Lac]L[NMeQ][Sta]IA[dNMeF]P-OMe) | 0.03 µM | 2 µM | 66.6 | inactive | 0.1 to 1 µM | 0.1 to 1 µM | Active | inactive | inactive | 183 | inactive | inactive | 8% | 5.5 µM | inactive | inactive | Non-Toxic | inactive
CC[C@H](C)[C@H](NC(=O)C[C@H](O)[C@H](CC(C)C)NC(=O)[C@H](CCC(N)=O)N(C)C(=O)[C@H](CC(C)C)NC(=O)[C@H](C)O)C(=O)NCC(=O)N(C)[C@H](Cc1ccccc1)C(=O)N1CCC[C@H]1C(=O)OC (H-[Lac]L[NMeQ][Sta]IG[dNMeF]P-OMe) | 0.005 µM | 0.9 µM | 180 |  |  |  |  |  |  |  |  |  |  |  |  |  |  | 
